Laboratory results reported in ChEMBL document CHEMBL4819040, “Limonoids from Guarea guidonia and Cedrela odorata: Heat Shock Protein 90 (Hsp90) Modulator Properties of Chisomicine D” (J Nat Prod, 2021).
The source made the active and inactive calls. The calls are words filed in the database; no cut-off is given here.

Columns and labels:
[1] = biological target: T1, Heat shock protein HSP 90-alpha (Homo sapiens, UniProt P07900); experiment: Binding affinity to recombinant human HSP90alpha by surface plasmon resonance analysis
[2] = Cytotoxicity against human PBMC cells assessed as cell viability after 48 hrs by MTT assay; format: cell-based
Procedure, shortened: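 PBMCs isolated from healthy-donor buffy coats on Ficoll-Hypaque gradients, exposed to 30 μM or DMSO for 48 h. Viability read by MTT (absorbance 550 nm). Technical triplicates, repeated twice.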

[3] = system: U-937; experiment: Induction of cell cycle arrest in human U937 cells assessed as G1 phase cells at 20 uM incubated for 48 hrs PI staining based flow cytometric analysis (reference value: 60.8 %); format: functional
[4] = system: U-937; experiment: Induction of cell cycle arrest in human U937 cells assessed as decrease in cells at S phase at 20 uM incubated for 48 hrs PI staining based flow cytometric analysis (reference value: 23.6 %); format: functional; parameters: scale not given: the % may be the effect or the level left
[5] = system: U-937; experiment: Induction of cell cycle arrest in human U937 cells assessed as increase in cells at G2 phase at 20 uM incubated for 48 hrs PI staining based flow cytometric analysis (reference value: 11.1 %); format: functional
[6] = system: U-937; experiment: Induction of cell cycle arrest in human U937 cells assessed as phosphorylated CDC2 expression at 10 uM by Western blotting analysis (reference value: 1.07); format: functional
Procedure, shortened: (§1)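 U937 cells given vehicle (DMSO) or 10 or 20 μM. RIPA whole-cell lysates (protease/phosphatase inhibitors) resolved by SDS-PAGE, blotted to nitrocellulose, ECL detection. Targets: pro-caspase 3/caspase 3 or p-CDC2 (p34)/CDC2. Densitometry normalized. Duplicate experiments.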

[7] = system: U-937; experiment: Induction of cell cycle arrest in human U937 cells assessed as phosphorylated CDC2 expression at 20 uM by Western blotting analysis (reference value: 1.07); format: functional; procedure, shortened: as §1
[8] = system: U-937; experiment: Induction of cell cycle arrest in human U937 cells assessed as CDC2 protein expression at 10 uM by Western blotting analysis (reference value: 1.22); format: functional; procedure, shortened: as §1
[9] = system: U-937; experiment: Induction of cell cycle arrest in human U937 cells assessed as CDC2 protein expression at 20 uM by Western blotting analysis (reference value: 1.22); format: functional; procedure, shortened: as §1
[10] = system: U-937; experiment: Induction of apoptosis in human U-937 cells assessed as viable cells at 20 uM after 48 hrs by AnnexinV-FITC/propidium iodide staining based flow cytometry (reference value: 82.7 %); format: functional; details: read-out: Activity
[11] = system: U-937; experiment: Induction of apoptosis in human U-937 cells assessed as early apoptotic cells at 20 uM after 48 hrs by AnnexinV-FITC/propidium iodide staining based flow cytometry (reference value: 4.90 %); format: functional
[12] = system: U-937; experiment: Induction of apoptosis in human U-937 cells assessed as late apoptotic cells at 20 uM after 48 hrs by AnnexinV-FITC/propidium iodide staining based flow cytometry (reference value: 12.4 %); format: functional
[13] = system: U-937; experiment: Induction of apoptosis in human U-937 cells assessed as necrotic cells at 20 uM after 48 hrs by AnnexinV-FITC/propidium iodide staining based flow cytometry (reference value: 0 %); format: functional
[14] = system: U-937; experiment: Induction of apoptosis in human U-937 cells assessed as cleavage of pro-caspase at 20 uM by Western blotting analysis; format: functional, cell-based; procedure, shortened: as §1
[15] = biological target: T1, Heat shock protein HSP 90-alpha; experiment: Inhibition of HSP90alpha (unknown origin) at 10 to 20 uM; details: dose 10-20 µM
[16] = biological target: T1, Heat shock protein HSP 90-alpha; experiment: Effect on HSP90alpha in human U-937 cells assessed as p-JNK p54 protein level at 10 uM after 48 hrs by Western blot analysis (reference value: 2.22); format: cell-based; details: filed as modulator
Procedure, shortened: (§2)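 U937 cells (RPMI 1640, 10% FBS, 37 °C, 5% CO2) treated 48 h at 10, 20 or 30 μM, DMSO vehicle ≤0.3%. RIPA lysates, Bradford protein assay, SDS-PAGE, nitrocellulose, HRP secondary with ECL detection. GAPDH loading control, densitometry normalized. Run in duplicate.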

[17] = biological target: T1, Heat shock protein HSP 90-alpha; experiment: Effect on HSP90alpha in human U-937 cells assessed as JNK p54 protein level at 10 uM after 48 hrs by Western blot analysis (reference value: 2.45); format: cell-based; details: filed as modulator; procedure, shortened: as §2
[18] = biological target: T1, Heat shock protein HSP 90-alpha; experiment: Effect on HSP90alpha in human U-937 cells assessed as p-JNK p46 protein level at 10 uM after 48 hrs by Western blot analysis (reference value: 1.06); format: cell-based; details: filed as modulator; procedure, shortened: as §2
[19] = biological target: T1, Heat shock protein HSP 90-alpha; experiment: Effect on HSP90alpha in human U-937 cells assessed as p-JNK p46 protein level at 20 uM after 48 hrs by Western blot analysis (reference value: 1.06); format: cell-based; details: filed as modulator; procedure, shortened: as §2
[20] = biological target: T1, Heat shock protein HSP 90-alpha; experiment: Effect on HSP90alpha in human U-937 cells assessed as p-JNK p46 protein level at 30 uM after 48 hrs by Western blot analysis (reference value: 1.06); format: cell-based; details: filed as modulator; procedure, shortened: as §2
[21] = biological target: T1, Heat shock protein HSP 90-alpha; experiment: Effect on HSP90alpha in human U-937 cells assessed as JNK p46 protein level at 10 uM after 48 hrs by Western blot analysis (reference value: 1.22); format: cell-based; details: filed as modulator; procedure, shortened: as §2
[22] = biological target: T1, Heat shock protein HSP 90-alpha; experiment: Effect on HSP90alpha in human U-937 cells assessed as JNK p46 protein level at 20 uM after 48 hrs by Western blot analysis (reference value: 1.22); format: cell-based; details: filed as modulator; procedure, shortened: as §2
[23] = biological target: T1, Heat shock protein HSP 90-alpha; experiment: Effect on HSP90alpha in human U-937 cells assessed as JNK p46 protein level at 30 uM after 48 hrs by Western blot analysis (reference value: 1.22); format: cell-based; details: filed as modulator; procedure, shortened: as §2
[24] = biological target: T1, Heat shock protein HSP 90-alpha; experiment: Effect on HSP90alpha in human U-937 cells assessed as p-ERK2 protein level at 10 uM after 48 hrs by Western blot analysis (reference value: 1.67); format: cell-based; details: filed as modulator; procedure, shortened: as §2
[25] = biological target: T1, Heat shock protein HSP 90-alpha; experiment: Effect on HSP90alpha in human U-937 cells assessed as ERK2 protein level at 10 uM after 48 hrs by Western blot analysis (reference value: 0.69); format: cell-based; details: filed as modulator; procedure, shortened: as §2
[26] = biological target: T1, Heat shock protein HSP 90-alpha; experiment: Effect on HSP90alpha in human U-937 cells assessed as ERK2 protein level at 20 uM after 48 hrs by Western blot analysis (reference value: 0.69); format: cell-based; details: filed as modulator; procedure, shortened: as §2
[27] = biological target: T1, Heat shock protein HSP 90-alpha; experiment: Effect on HSP90alpha in human U-937 cells assessed as ERK2 protein level at 30 uM after 48 hrs by Western blot analysis (reference value: 0.69); format: cell-based; details: filed as modulator; procedure, shortened: as §2
[28] = biological target: T1, Heat shock protein HSP 90-alpha; experiment: Effect on HSP90alpha in human U-937 cells assessed as HSP90 protein level at 10 uM after 48 hrs by Western blot analysis (reference value: 1.12); format: cell-based; details: filed as modulator; procedure, shortened: as §2
[29] = biological target: T1, Heat shock protein HSP 90-alpha; experiment: Effect on HSP90alpha in human U-937 cells assessed as HSP90 protein level at 20 uM after 48 hrs by Western blot analysis (reference value: 1.12); format: cell-based; details: filed as modulator; procedure, shortened: as §2
[30] = biological target: T1, Heat shock protein HSP 90-alpha; experiment: Effect on HSP90alpha in human U-937 cells assessed as HSP90 protein level at 30 uM after 48 hrs by Western blot analysis (reference value: 1.12); format: cell-based; details: filed as modulator; procedure, shortened: as §2
[31] = biological target: T1, Heat shock protein HSP 90-alpha; experiment: Effect on HSP90alpha in human U-937 cells assessed as HSP70 protein level at 10 uM after 48 hrs by Western blot analysis (reference value: 0.83); format: cell-based; details: filed as modulator; procedure, shortened: as §2
[32] = biological target: T1, Heat shock protein HSP 90-alpha; experiment: Effect on HSP90alpha in human U-937 cells assessed as HSP70 protein level at 20 uM after 48 hrs by Western blot analysis (reference value: 0.83); format: cell-based; details: filed as modulator; procedure, shortened: as §2
[33] = biological target: T1, Heat shock protein HSP 90-alpha; experiment: Effect on HSP90alpha in human U-937 cells assessed as HSP70 protein level at 30 uM after 48 hrs by Western blot analysis (reference value: 0.83); format: cell-based; details: filed as modulator; procedure, shortened: as §2

## CC(=O)O[C@H]1C[C@@]2(C)[C@H](C3=CC(=O)O[C@@H]3O)OC(=O)[C@H]3O[C@]32[C@@]2(C)[C@H]1[C@@]1(C)[C@@H](OC(C)=O)CC(=O)OC(C)(C)[C@@H]1C[C@H]2OC(C)=O
[1]
  Kd: Not Active

## CC(=O)O[C@H]1CC(=O)OC(C)(C)[C@@H]2C[C@@H](OC(C)=O)[C@@]3(C)C4=CC[C@@H](C(O)(CO)CCO)[C@]4(C)CC[C@@H]3[C@@]12C (stereo partly specified)
[1]
  Kd: Not Active

## COC(=O)C[C@H]1C(C)(C)[C@H](OC(=O)C(O)C(C)C)[C@@H]2C=C3C4CC(=O)O[C@@H](c5ccoc5)[C@]4(C)CC[C@@H]3[C@@]1(C)C2=O (stereo partly specified)
[1]
  Kd: Not Active

## C=C(C)C(=O)O[C@@H]1/C=C\[C@]2(O)C3=CC(=O)O[C@@H](c4ccoc4)[C@]3(C)CC[C@]2(O)[C@]2(C)C(=O)C[C@@]1(C)[C@@H]2CC(=O)OC
[1]
  Kd: Not Active

## CC(=O)O[C@H]1C[C@@]2(C)[C@H](C3=CC(=O)O[C@@H]3O)OC(=O)[C@H]3O[C@]32[C@@]2(C)[C@H]1[C@@]1(C)C=CC(=O)OC(C)(C)[C@@H]1C[C@H]2OC(C)=O
[1]
  Kd: Not Active

## CC(=O)O[C@H]1C[C@@]2(C)[C@H](c3ccoc3)OC(=O)[C@H]3O[C@]32[C@@]2(C)[C@H]1[C@@]1(C)[C@@H](OC(C)=O)CC(=O)OC(C)(C)[C@@H]1C[C@H]2OC(C)=O
[1]
  Kd: Not Active

## COC(=O)C[C@H](OC(C)=O)[C@]1(C)[C@H]2[C@@H](OC(C)=O)C[C@@]3(C)[C@H](c4ccoc4)OC(=O)[C@H]4O[C@]43[C@]2(C)[C@H](OC(C)=O)C[C@H]1C(C)(C)O
[1]
  Kd: Not Active

## C/C=C(\C)C(=O)O[C@@H]1/C=C\C2=C3CC(=O)O[C@@H](c4ccoc4)[C@]3(C)CC[C@]2(O)[C@]2(C)C(=O)C[C@@]1(C)[C@@H]2CC(=O)OC (relative stereo)
[1]
  Kd: Not Active

## C/C=C(\C)C(=O)O[C@@H]1/C=C\[C@]2(O)C3=CC(=O)O[C@@H](c4ccoc4)[C@]3(C)CC[C@]2(O)[C@]2(C)C(=O)C[C@@]1(C)[C@@H]2CC(=O)OC (relative stereo)
[2]
  Activity: Non-Toxic
[3]
  Activity: 53.1%
[4]
  Activity: 12.3%
[5]
  Activity: 16.7%
[6]
  fold change (FC): 0.84
[7]
  fold change (FC): 1.09
[8]
  fold change (FC): 1.18
[9]
  fold change (FC): 0.58
[10]
  viability at 20 µM: 63.1%
[11]
  Activity: 8.62%
[12]
  Activity: 28.3%
[13]
  Activity: 0%
[14]
  Activity: Active
[15]
  inhibition: inactive
[16]
  fold change (FC): 1.45
[17]
  fold change (FC): 1.18
[18]
  fold change (FC): 0.97
[19]
  fold change (FC): 1.01
[20]
  fold change (FC): 0.95
[21]
  fold change (FC): 1.13
[22]
  fold change (FC): 0.92
[23]
  fold change (FC): 0.65
[24]
  fold change (FC): 2.12
[25]
  fold change (FC): 1.17
[26]
  fold change (FC): 1.17
[27]
  fold change (FC): 1.03
[28]
  fold change (FC): 1.21
[29]
  fold change (FC): 0.82
[30]
  fold change (FC): 0.93
[31]
  fold change (FC): 1.3
[32]
  fold change (FC): 0.91
[33]
  fold change (FC): 1

## COC(=O)C[C@H]1C(C)(C)[C@H](O)[C@@H]2CC3=C4CC(=O)O[C@@H](c5ccoc5)[C@]4(C)CC[C@@H]3[C@@]1(C)C2=O [PROCERANOLIDE]
[1]
  Kd: Not Active
